From ChEMBL document CHEMBL1125303, “Truncated, branched, and/or cyclic analogues of neuropeptide Y: importance of the pancreatic peptide fold in the design of specific Y2 receptor ligands” (J Med Chem, 1992)
Positions of bridges follow the written chain, without caps; N, C: chain ends. Non-standard residues stand in square brackets, D forms with d. Residues, ends and D or L forms follow the SMILES beside them. Orn = NCCC[C@H](N)C(=O)O; Dap = NC[C@H](N)C(=O)O

What was measured:
[1] = target: T1, Neuropeptide Y receptor type 2 (Homo sapiens, UniProt P49146); assay: Displacement of l25I-PYY from Neuropeptide Y receptor type 2 of human neuroblastoma SK-N-BE cells; format: cell-based
T1 sequence (P49146 whole entry): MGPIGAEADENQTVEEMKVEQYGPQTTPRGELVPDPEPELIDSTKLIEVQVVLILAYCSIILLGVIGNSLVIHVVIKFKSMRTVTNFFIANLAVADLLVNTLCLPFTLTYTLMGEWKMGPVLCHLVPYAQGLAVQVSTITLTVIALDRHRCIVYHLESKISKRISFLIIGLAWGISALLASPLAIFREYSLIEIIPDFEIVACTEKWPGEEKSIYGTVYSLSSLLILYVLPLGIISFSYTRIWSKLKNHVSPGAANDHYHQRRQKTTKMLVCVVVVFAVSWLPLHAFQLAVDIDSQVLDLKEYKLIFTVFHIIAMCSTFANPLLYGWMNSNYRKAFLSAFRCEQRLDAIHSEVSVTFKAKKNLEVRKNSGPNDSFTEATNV
Method in brief: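 Intact SK-N-BE(2) cells (Y2) were grown in DME:F12 with 10% FCS, then plated at 10⁶ cells/well on poly(Lys-Ala)-coated wells and used after 1 day. Cells were washed cold, lysed and gamma-counted. Triplicates; Kd fitted with LIGAND.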

[2] = target: T2, Neuropeptide Y receptor type 1 (Homo sapiens, UniProt P25929); assay: Displacement of l25I-PYY from Neuropeptide Y receptor type 1 of human neuroblastoma SK-N-MC cells; format: cell-based
T2 sequence (P25929 whole entry): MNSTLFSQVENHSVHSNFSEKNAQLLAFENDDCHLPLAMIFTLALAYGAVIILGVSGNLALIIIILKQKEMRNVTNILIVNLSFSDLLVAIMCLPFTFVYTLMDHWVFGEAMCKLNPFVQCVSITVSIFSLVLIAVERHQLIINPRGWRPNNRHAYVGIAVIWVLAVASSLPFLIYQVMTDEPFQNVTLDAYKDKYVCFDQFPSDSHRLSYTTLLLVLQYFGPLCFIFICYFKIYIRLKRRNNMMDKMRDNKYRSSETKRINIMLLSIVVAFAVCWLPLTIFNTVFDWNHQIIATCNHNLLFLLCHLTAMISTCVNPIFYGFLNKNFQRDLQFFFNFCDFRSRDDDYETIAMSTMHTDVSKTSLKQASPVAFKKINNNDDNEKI
Method in brief: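 Intact SK-N-MC cells (Y1) were grown in MEM with 10% FCS, then plated at 10⁶ cells/well on poly(Lys-Ala)-coated wells and used after 2 days. Cells were washed cold, lysed and gamma-counted. Triplicates; Kd fitted with LIGAND.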

Compound	Kd ([1]; sk-n-be) [nM]	Kd ([2]; sk-n-mc) [nM]	Kd [1] [nM]	Kd [2] [nM]
CC[C@H](C)[C@H](NC(=O)[C@H](CC(C)C)NC(=O)[C@H](CC(N)=O)NC(=O)[C@@H](NC(=O)[C@H]1CNC(=O)CC[C@H](NC(=O)[C@@H](N)Cc2ccc(O)cc2)C(=O)N[C@@H](CO)C(=O)N[C@@H](CCCCN)C(=O)N2CCC[C@H]2C(=O)N[C@H](C)C(=O)N[C@@H](CC(C)C)C(=O)N[C@@H](CCCNC(=N)N)C(=O)N[C@@H](Cc2cnc[nH]2)C(=O)N1)[C@@H](C)CC)C(=O)N[C@H](C(=O)N[C@@H](CCCNC(=N)N)C(=O)N[C@@H](CCC(N)=O)C(=O)N[C@@H](CCCNC(=N)N)C(=O)N[C@@H](Cc1ccc(O)cc1)C(N)=O)[C@@H](C)O	3.6	> 1000	–	–
CC[C@H](C)[C@H](NC(=O)[C@H](Cc1ccc(O)cc1)NC(=O)[C@@H](C)NC(=O)[C@@H]1CCCN1C(=O)[C@@H](N)Cc1ccc(O)cc1)C(=O)N[C@@H](CC(N)=O)C(=O)N[C@@H](CC(C)C)C(=O)N[C@H](C(=O)N[C@H](C(=O)N[C@@H](CCCN=C(N)N)C(=O)N[C@@H](CCC(N)=O)C(=O)N[C@@H](CCCN=C(N)N)C(=O)N[C@@H](Cc1ccc(O)cc1)C(N)=O)[C@@H](C)O)[C@@H](C)CC	120	–	–	–
CC[C@H](C)[C@@H]1NC(=O)[C@H](Cc2ccc(O)cc2)NC(=O)[C@@H](C)NC(=O)[C@@H]2CCCN2C(=O)[C@@H](N)CCC(=O)NC[C@H](C(=O)N[C@H](C(=O)N[C@H](C(=O)N[C@@H](CCCNC(=N)N)C(=O)N[C@@H](CCC(N)=O)C(=O)N[C@@H](CCCNC(=N)N)C(=O)N[C@@H](Cc2ccc(O)cc2)C(N)=O)[C@@H](C)O)[C@@H](C)CC)NC(=O)[C@H](CC(N)=O)NC1=O	–	–	> 1000	> 1000
CC[C@H](C)[C@@H]1NC(=O)[C@H](Cc2ccc(O)cc2)NC(=O)[C@H](Cc2c[nH]cn2)NC(=O)[C@H](CCCNC(=N)N)NC(=O)[C@H](CC(C)C)NC(=O)[C@@H](C)NC(=O)[C@@H]2CCCN2C(=O)[C@H](CCCCN)NC(=O)[C@H](CO)NC(=O)[C@@H](NC(=O)[C@@H](N)Cc2ccc(O)cc2)CCC(=O)NC[C@H](C(=O)N[C@H](C(=O)N[C@H](C(=O)N[C@@H](CCCNC(=N)N)C(=O)N[C@@H](CCC(N)=O)C(=O)N[C@@H](CCCNC(=N)N)C(=O)N[C@@H](Cc2ccc(O)cc2)C(N)=O)[C@@H](C)O)[C@@H](C)CC)NC(=O)[C@H](CC(N)=O)NC1=O	–	> 1000	–	–
CC[C@H](C)[C@H](NC(=O)[C@H](Cc1ccc(O)cc1)NC(=O)[C@H](Cc1c[nH]cn1)NC(=O)[C@H](CCCN=C(N)N)NC(=O)[C@H](CC(C)C)NC(=O)[C@H](C)NC(=O)[C@H](CO)NC(=O)[C@H](Cc1ccc(O)cc1)NC(=O)[C@H](Cc1ccc(O)cc1)NC(=O)[C@H](CCCN=C(N)N)NC(=O)[C@H](C)N)C(=O)N[C@@H](CC(N)=O)C(=O)N[C@H]1CCCCNC(=O)CC[C@@H](C(=O)N[C@@H](CCCN=C(N)N)C(=O)N[C@@H](Cc2ccc(O)cc2)C(N)=O)NC(=O)[C@H](CCCN=C(N)N)NC(=O)[C@H]([C@@H](C)O)NC(=O)[C@H]([C@@H](C)CC)NC1=O (H-ARYYSALRHYINKITRERY-NH2; lactam 13-17)	360	> 1000	–	–
CC[C@H](C)[C@H](NC(=O)[C@H](Cc1ccc(O)cc1)NC(=O)[C@H](Cc1c[nH]cn1)NC(=O)[C@H](CCCNC(=N)N)NC(=O)[C@H](CC(C)C)NC(=O)[C@H](C)NC(=O)[C@H](CO)NC(=O)[C@H](Cc1ccc(O)cc1)NC(=O)[C@H](Cc1ccc(O)cc1)NC(=O)[C@H](CCCNC(=N)N)NC(=O)[C@H](C)N)C(=O)N[C@@H](CC(N)=O)C(=O)N[C@@H](CC(C)C)C(=O)N[C@H](C(=O)N[C@H](C(=O)N[C@H]1CCCCNC(=O)CC[C@@H](C(N)=O)NC(=O)[C@H](CCCNC(=N)N)NC(=O)[C@H](CCC(N)=O)NC1=O)[C@@H](C)O)[C@@H](C)CC (H-ARYYSALRHYINLITKQRE-NH2; lactam 16-19)	–	–	–	> 1000
CC[C@H](C)[C@H](NC(=O)[C@H](Cc1ccc(O)cc1)NC(=O)[C@H](Cc1cnc[nH]1)NC(=O)[C@H](CCCNC(=N)N)NC(=O)[C@H](CC(C)C)NC(=O)[C@H](C)NC(=O)[C@H](CO)NC(=O)[C@H](Cc1ccc(O)cc1)NC(=O)[C@H](Cc1ccc(O)cc1)NC(=O)[C@H](CCCNC(=N)N)NC(=O)[C@H](C)N)C(=O)N[C@@H](CC(N)=O)C(=O)N[C@H]1CNC(=O)CC[C@@H](C(=O)N[C@@H](CCCNC(=N)N)C(=O)N[C@@H](Cc2ccc(O)cc2)C(N)=O)NC(=O)[C@H](CCCNC(=N)N)NC(=O)[C@H]([C@@H](C)O)NC(=O)[C@H]([C@@H](C)CC)NC1=O (H-ARYYSALRHYIN[Dap]ITRERY-NH2; lactam 13-17)	590	> 1000	–	–
CC[C@H](C)[C@H](NC(=O)[C@H](Cc1ccc(O)cc1)NC(=O)[C@H](Cc1cnc[nH]1)NC(=O)[C@H](CCCNC(=N)N)NC(=O)[C@H](CC(C)C)NC(=O)[C@H](C)NC(=O)[C@H](CO)NC(=O)[C@H](Cc1ccc(O)cc1)NC(=O)[C@H](Cc1ccc(O)cc1)NC(=O)[C@H](CCCNC(=N)N)NC(=O)[C@H](C)N)C(=O)N[C@@H](CC(N)=O)C(=O)N[C@H]1CCCNC(=O)CC[C@@H](C(=O)N[C@@H](CCCNC(=N)N)C(=O)N[C@@H](Cc2ccc(O)cc2)C(N)=O)NC(=O)[C@H](CCCNC(=N)N)NC(=O)[C@H]([C@@H](C)O)NC(=O)[C@H]([C@@H](C)CC)NC1=O (H-ARYYSALRHYIN[Orn]ITRERY-NH2; lactam 13-17)	950	> 1000	–	–
